In ChEMBL document CHEMBL1140436, “Synthesis, biological activity, and preliminary pharmacokinetic evaluation of analogues of a phosphosulfomannan angiogenesis inhibitor (PI-88)” (J Med Chem, 2005):
pIC50, pKd: −log10 of the molar value.

Columns and labels:
[1] = Half life in male Sprague-Dawley rat administered with 2.5 mg/kg, iv; type: ADME, organism-based; parameters: dose 2.5 mg/kg, route intravenous; settings: in vivo
In short: (§1)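 Plasma sampled predose to 48 h, counted in triplicate by liquid scintillation, no decay correction; <3× background excluded. Apparent parameters from notionally linear log-concentration phase; mean ± SD, n = 4.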

[2] = Volume of distribution in male Sprague-Dawley rat administered with 2.5 mg/kg, iv; type: ADME, organism-based; parameters: dose 2.5 mg/kg, route intravenous; settings: in vivo, read-out: Vdss; in short: as §1
[3] = biological target: Fibroblast growth factor 2 (Homo sapiens, UniProt P09038); test: Binding affinity for FGF2 by BIAcore solution affinity assay
In short: (§2)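 Surface plasmon resonance solution affinity assay: growth factor preequilibrated with ligand in solution, then injected; specific binding after background subtraction converted to free protein concentration under mass-transport conditions. Kd derived assuming 1:1 stoichiometry; duplicates averaged where measured.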

[4] = test system: Human alphaherpesvirus 1; test: Inhibition of cell to cell spread of HSV1; type: functional, organism-based, Human herpesvirus 1 strain KOS; settings: Human alphaherpesvirus 1, KOS321
In short: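 African green monkey kidney monolayers infected with HSV-1 KOS321, then 5-fold compound dilutions (0.032–20 μM) in serum-free overlay for 3 days at 37 °C. Area of 20 plaques measured from images, expressed relative to mock-treated cells. IC50 derived.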

[5] = biological target: T1, Heparanase (Homo sapiens, UniProt Q9Y251); test: Inhibitory activity against human platelet heparanase by Microcon ultrafiltration assay
T1 sequence (Q9Y251 whole entry): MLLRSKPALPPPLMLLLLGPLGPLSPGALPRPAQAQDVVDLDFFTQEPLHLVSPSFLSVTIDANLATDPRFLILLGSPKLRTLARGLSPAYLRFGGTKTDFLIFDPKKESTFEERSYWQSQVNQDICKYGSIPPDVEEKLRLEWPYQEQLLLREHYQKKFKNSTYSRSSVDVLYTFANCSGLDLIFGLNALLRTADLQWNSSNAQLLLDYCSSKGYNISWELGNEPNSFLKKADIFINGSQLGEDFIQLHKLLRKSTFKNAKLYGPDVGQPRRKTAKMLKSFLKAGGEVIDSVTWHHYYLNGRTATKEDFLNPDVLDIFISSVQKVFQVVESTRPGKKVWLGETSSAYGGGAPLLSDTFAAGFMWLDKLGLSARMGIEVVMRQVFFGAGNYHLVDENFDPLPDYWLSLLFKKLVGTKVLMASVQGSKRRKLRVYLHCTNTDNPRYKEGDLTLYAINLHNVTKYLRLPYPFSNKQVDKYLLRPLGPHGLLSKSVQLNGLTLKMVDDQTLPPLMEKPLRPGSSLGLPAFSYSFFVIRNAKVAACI
In short: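 Platelet-derived heparanase (100 ng) in 40 mM acetate pH 5.0, 0.1 mg/mL BSA with inhibitor, preequilibrated 10 min at 22 °C. Started with 5 μM [3H]HS, 4 h at 22 °C. Cleaved fragments separated by 10 kDa ultrafiltration and counted; activity = 4 h minus time-0 filtrate, compared with inhibitor-free control. IC50.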

[6] = test system: Rattus norvegicus; test: Plasma concentration in male Sprague-Dawley rat administered with 2.5 mg/kg, iv; type: ADME, organism-based; parameters: dose 2.5 mg/kg, route intravenous; settings: in vivo; in short: as §1
[7] = biological target: T2, Vascular endothelial growth factor A, long form (Homo sapiens, UniProt P15692); test: Binding affinity for VEGF by BIAcore solution affinity assay; in short: as §2
T2 sequence (P15692 whole entry): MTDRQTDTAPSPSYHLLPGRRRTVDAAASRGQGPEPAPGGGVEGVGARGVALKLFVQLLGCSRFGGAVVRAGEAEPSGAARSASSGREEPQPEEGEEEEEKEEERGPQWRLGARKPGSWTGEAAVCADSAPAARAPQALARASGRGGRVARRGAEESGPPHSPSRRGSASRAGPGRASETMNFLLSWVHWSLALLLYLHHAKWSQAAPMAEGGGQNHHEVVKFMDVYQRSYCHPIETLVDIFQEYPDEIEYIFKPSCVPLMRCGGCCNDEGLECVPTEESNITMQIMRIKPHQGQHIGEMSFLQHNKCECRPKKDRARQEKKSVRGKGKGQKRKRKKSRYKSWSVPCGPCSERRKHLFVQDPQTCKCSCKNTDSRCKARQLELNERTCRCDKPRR

[8] = biological target: Fibroblast growth factor 1 (Homo sapiens, UniProt P05230); test: Binding affinity for FGF1 by BIAcore solution affinity assay; in short: as §2
[9] = test system: Human alphaherpesvirus 1; test: Inhibition of HSV1 infection; type: functional, organism-based, Human herpesvirus 1 strain KOS; settings: Human alphaherpesvirus 1, KOS321
[10] = Clearance in male Sprague-Dawley rat administered with 2.5 mg/kg, iv; type: ADME, organism-based; parameters: dose 2.5 mg/kg, route intravenous; settings: in vivo; in short: as §1
[11] = Area under curve (0-12h) male Sprague-Dawley rat administered with 2.5 mg/kg, iv; type: ADME, organism-based; parameters: time < 12 hr, dose 2.5 mg/kg, route intravenous; settings: in vivo; in short: as §1

Fibroblast growth factor 1, sequence (P05230 whole entry): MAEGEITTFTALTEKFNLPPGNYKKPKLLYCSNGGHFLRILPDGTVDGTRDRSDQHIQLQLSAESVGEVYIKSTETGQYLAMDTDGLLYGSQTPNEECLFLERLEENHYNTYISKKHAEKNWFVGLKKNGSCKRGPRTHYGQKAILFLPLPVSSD
Fibroblast growth factor 2, sequence (P09038 143-288 limits assumed): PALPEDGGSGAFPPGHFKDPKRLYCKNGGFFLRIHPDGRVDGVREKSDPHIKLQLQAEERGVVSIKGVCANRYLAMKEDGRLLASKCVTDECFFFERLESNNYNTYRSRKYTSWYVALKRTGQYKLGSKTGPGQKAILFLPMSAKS

SMILES	half-life [1]	Vd [2]	pKd [3]	pIC50 [4]	pIC50 [5]	Cp [6]	pKd [7]	pKd [8]	pIC50 [9]	clearance [10]	AUC(0-t) at 12 h [11]
CCCCCCCCO[C@H]1O[C@H](CO)[C@@H](O)[C@H](O)[C@@H]1O[C@H]1O[C@H](CO)[C@@H](O)[C@H](O[C@H]2O[C@H](CO)[C@@H](O)[C@H](O[C@H]3O[C@H](CO)[C@@H](O)[C@H](O[C@H]4O[C@H](CO)[C@@H](O)[C@H](O)[C@@H]4O)[C@@H]3O)[C@@H]2O)[C@@H]1O	66 min	0.0229 L	7.17	6.40	5.79	35600 ng/mL	8.77	9.84	6.00	1.39 mL/min/kg	29700 ng·h/mL
O=C(CCCC[C@@H]1SC[C@@H]2NC(=O)N[C@@H]21)NCCCCCC(=O)N[C@H]1O[C@H](CO)[C@@H](O)[C@H](O)[C@@H]1O[C@H]1O[C@H](CO)[C@@H](O)[C@H](O[C@H]2O[C@H](CO)[C@@H](O)[C@H](O[C@H]3O[C@H](CO)[C@@H](O)[C@H](O[C@H]4O[C@H](CO)[C@@H](O)[C@H](O)[C@@H]4O)[C@@H]3O)[C@@H]2O)[C@@H]1O	47.4 min	0.0551 L	7.08	5.52	5.73	14000 ng/mL	8.14	9.41	5.70	6.33 mL/min/kg	6500 ng·h/mL
O=C(COc1ccccc1)N[C@H]1O[C@H](CO)[C@@H](O)[C@H](O)[C@@H]1O[C@H]1O[C@H](CO)[C@@H](O)[C@H](O[C@H]2O[C@H](CO)[C@@H](O)[C@H](O[C@H]3O[C@H](CO)[C@@H](O)[C@H](O[C@H]4O[C@H](CO)[C@@H](O)[C@H](O)[C@@H]4O)[C@@H]3O)[C@@H]2O)[C@@H]1O			6.95	5.30	5.69		8.15	9.18	5.15		
OC[C@H]1O[C@H](O[C@@H]2[C@H](O)[C@@H](O[C@@H]3[C@H](O)[C@@H](O[C@@H]4[C@H](O)[C@@H](O[C@@H]5[C@@H](OCc6ccccc6)O[C@H](CO)[C@@H](O)[C@@H]5O)O[C@H](CO)[C@H]4O)O[C@H](CO)[C@H]3O)O[C@H](CO)[C@H]2O)[C@@H](O)[C@@H](O)[C@@H]1O	49.8 min	0.0384 L	7.07	6.00	5.74	20500 ng/mL	8.77	9.92	5.70	3.32 mL/min/kg	12600 ng·h/mL
